Measurements reported in publication PMC6142410 (Current Drug Discovery Technologies, 2018).

Tests used:
human FXa = human FXa (Homo sapiens, UniProt P00742); test: Factor Xa inhibition, chromogenic substrate assay; type: biochemical
Outline: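 Human FXa (0.0625 U/mL) and test compound in aqueous 5% (v/v) DMSO mixed in Tris-BSA buffer (0.2 M NaCl, 0.1 M Tris, 0.2% BSA, pH 7.4). Chromogenic substrate added to start the reaction, then 10 s stirring. OD at 405 nm followed over time against a DMSO-only reference. Inhibition = 1 − OD(inhibitor)/OD(reference). IC50 derived from the concentration dependence.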

[1] = tested on: human plasma prothrombin time; test: Human plasma prothrombin time; type: biochemical; details: concentration that doubled the prothrombin time in human plasma; Thromborel S
Outline: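 KM-2 control plasma mixed with test compound solution and incubated 1 min at 37°C. Clotting triggered with thromboplastin (ISI=1) and time read on a coagulometer. The concentration doubling PT was estimated by regression from dose-response curves.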

Chain of human FXa (P00742 235-488 limits assumed): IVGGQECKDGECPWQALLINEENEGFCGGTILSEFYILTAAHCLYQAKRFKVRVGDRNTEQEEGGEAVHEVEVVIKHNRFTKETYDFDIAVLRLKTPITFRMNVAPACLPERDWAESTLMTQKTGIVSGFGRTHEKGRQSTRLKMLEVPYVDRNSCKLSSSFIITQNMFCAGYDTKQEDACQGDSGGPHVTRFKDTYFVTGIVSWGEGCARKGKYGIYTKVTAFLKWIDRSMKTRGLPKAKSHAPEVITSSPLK
Chain of human FXa (P00742 41-179 partner limits assumed): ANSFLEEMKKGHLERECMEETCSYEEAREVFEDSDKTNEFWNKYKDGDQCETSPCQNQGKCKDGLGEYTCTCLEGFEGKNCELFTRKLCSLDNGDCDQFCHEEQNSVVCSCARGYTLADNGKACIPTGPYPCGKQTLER

Compound: CC(=N)N(C)c1ccc(C(=O)Nc2ccc(Cl)cc2C(=O)Nc2ccc(Cl)cn2)c(F)c1 [Compound 303, N-(4-chloro-2-{[(5-chloropyridin-2-yl)amino]carbonyl}phenyl)-4-[ethanimidoyl (methyl)amino]-2-fluorobenzamide]
- IC50 (human FXa): 1 ± 0.2 nM
- PTx2 [1]: 0.09 ± 0.02 µM

Compound: CNC(=O)N(C)c1ccc(C(=O)Nc2ccc(C)cc2C(=O)Nc2ccc(Cl)cn2)cc1 [Compound 117, N-(5-chloropyridin-2-yl)-5-methyl-2-[(4-{methyl[(methylamino)carbonyl]amino}benzoyl)amino]benzamide]
- IC50 (human FXa): 0.15 ± 0.03 nM
- PTx2 [1]: 2.0 ± 0.4 µM

Compound: CC(=N)N(C)c1ccc(C(=O)Nc2ccc(C)cc2C(=O)Nc2ccc(Cl)cn2)c(F)c1 [Compound 302, N-(2-{[(5-chloropyridin-2-yl)amino]carbon-yl}-4-methylphenyl)-4-[ethanimidoyl(methyl)amino]-2-fluorobenzamide]
- IC50 (human FXa): 0.8 ± 0.2 nM
- PTx2 [1]: 0.09 ± 0.02 µM

Compound: COc1cc(N(C)C(C)=N)ccc1C(=O)Nc1ccc(C)cc1C(=O)Nc1ccc(Cl)cn1 [Compound 307, N-(2-{[(5-chloropyridin-2-yl)amino]carbonyl}-4-methylphenyl)-4-[ethanimidoyl(methyl)amino]-2-methoxybenzamide]
- IC50 (human FXa): 1 ± 0.2 nM
- PTx2 [1]: 2.0 ± 0.4 µM

Compound: CC(=N)N(C)c1ccc(C(=O)Nc2ccc(C)cc2C(=O)Nc2ccc(Cl)cc2)cc1 [Compound 304, N-(4-chlorophenyl)-2-({4-[ethanimidoyl (methyl)amino]benzoyl}amino)-5-methylbenzamide]
- IC50 (human FXa): 1 ± 0.2 nM
- PTx2 [1]: >30 µM

Compound: CNC(=O)N(C)c1ccc(C(=O)Nc2ccccc2C(=O)Nc2ccc(Cl)cn2)cc1 [Compound 317, N-(5-chloropyridin-2-yl)-2-[(4-{methyl[ (methylamino)carbonyl]amino}benzoyl)amino]benzamide]
- IC50 (human FXa): 0.25 ± 0.05 nM
- PTx2 [1]: 3.0 ± 0.6 µM

Compound: CNC(=O)N(C)c1ccc(C(=O)Nc2ccc(C)cc2C(=O)Nc2ccc(Cl)cc2)cc1 [Compound 311, N-(4-chlorophenyl)-5-methyl-2-[(4-{methyl [(methylamino)carbonyl]amino}benzoyl)amino]benzamide]
- IC50 (human FXa): 2 ± 0.3 nM
- PTx2 [1]: >30 µM

Compound: CNC(=O)N(C)c1ccc(C(=O)Nc2ccc(C)cc2C(=O)Nc2ccc(C)cc2)cc1 [Compound 312, 5-methyl-2-[(4-{methyl[(methylamino)carbonyl]amino}benzoyl)amino]-N-(4-methyl-phenyl)benzamide]
- IC50 (human FXa): 0.15 ± 0.03 nM
- PTx2 [1]: 3.0 ± 0.6 µM

Compound: CC(=N)N(C)c1ccc(C(=O)Nc2ccccc2C(=O)Nc2ccc(Cl)cn2)cc1 [Compound 310, N-(5-chloropyridin-2-yl)-2-({4-[ethanimidoyl (methyl)amino]benzoyl}amino)benzamide]
- IC50 (human FXa): 2 ± 0.2 nM
- PTx2 [1]: 0.50 ± 0.12 µM
